Experimental data reported in ChEMBL document CHEMBL1128505, “On the quantitative structure-activity relationships of meta-substituted (S)-phenylpiperidines, a class of preferential dopamine D2 autoreceptor ligands: modeling of dopamine synthesis and release in vivo by means of partial least squares regression” (1995).

Key:
[1] = target: D(2) dopamine receptor (Rattus norvegicus) (UniProt P61169); test: Effect on extracellular DA levels in the striatal region of rat brain.; type: functional, tissue-based
In short: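 Awake, freely moving rats; test compound injected subcutaneously, with dose varying by compound. Extracellular striatal DA measured by microdialysis, analysing perfusates collected from implanted probes. The value is the maximum DA level between 20 and 100 min after administration, expressed as percent of saline controls.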

[2] = target: D(2) dopamine receptor (Rattus norvegicus) (UniProt P61169); test: Effect on DOPA accumulation in limbic and striatal regions of reserpine-pretreated rat brains.; type: functional, tissue-based; conditions: Brain
[3] = tested on: Rattus norvegicus; test: The in vivo effect of the compound (sc injection, 107 umol/kg) on DOPA accumulation in limbic and striatal regions of reserpine-pretreated rat brains.; type: functional, Brain
In short: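 Rats pretreated with reserpine 18 h before subcutaneous test compound, then given the decarboxylase inhibitor NSD 1015. L-DOPA accumulation measured in limbic and striatal brain tissue. The value is the maximum effect, taken at a dose where the dose-response curve had reached maximum, expressed as percent of controls.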

[4] = tested on: Rattus norvegicus; test: The in vivo effect of the compound (sc,3.7uM/kg) on DOPA accumulation in limbic and striatal regions of the rat brain without reserpine pretreatment.; type: functional
In short: (§1)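 No reserpine pretreatment. Rats given test compound subcutaneously, then the decarboxylase inhibitor NSD 1015. L-DOPA accumulated in limbic and striatal brain tissue was measured. The value is the maximum effect, selected at a dose where the dose-response curve had reached maximum, expressed as percent of controls.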

[5] = tested on: Rattus norvegicus; test: In vivo effect on DOPA accumulation in limbic and striatal regions of the rat brain without reserpine pretreatment; type: functional, Limbic system; set-up: unit not given beside the values
[6] = tested on: Rattus norvegicus; test: The in vivo effect of the compound (sc injection, 50 umol/kg) on DOPA accumulation in limbic and striatal regions of reserpine-pretreated rat brains.; type: functional, Brain
[7] = tested on: Rattus norvegicus; test: The in vivo effect of the compound (sc injection, 227 umol/kg) on DOPA accumulation in limbic and striatal regions of reserpine-pretreated rat brains.; type: functional, Brain
[8] = tested on: Rattus norvegicus; test: The in vivo effect of the compound (sc,227uM/kg) on DOPA accumulation in limbic and striatal regions of the rat brain without reserpine pretreatment.; type: functional; in short: as §1

Sequence of D(2) dopamine receptor (Rattus norvegicus) (P61169 whole entry): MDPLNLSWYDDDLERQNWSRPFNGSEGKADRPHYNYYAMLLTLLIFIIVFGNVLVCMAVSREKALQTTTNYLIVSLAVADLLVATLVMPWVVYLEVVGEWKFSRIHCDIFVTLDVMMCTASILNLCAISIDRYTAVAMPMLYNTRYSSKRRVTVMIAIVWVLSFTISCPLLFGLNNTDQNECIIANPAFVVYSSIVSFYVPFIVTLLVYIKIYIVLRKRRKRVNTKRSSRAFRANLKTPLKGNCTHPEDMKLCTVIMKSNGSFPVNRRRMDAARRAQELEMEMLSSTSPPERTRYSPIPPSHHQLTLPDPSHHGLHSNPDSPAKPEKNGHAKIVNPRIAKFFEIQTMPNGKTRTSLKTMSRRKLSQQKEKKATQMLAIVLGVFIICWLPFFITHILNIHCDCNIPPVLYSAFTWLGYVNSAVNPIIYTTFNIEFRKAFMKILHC

SMILES | Activity [1] | DOPA accumulation [2] | also measured
CCN1CCC[C@@H](c2cccc(C#N)c2)C1 | 223 | – | –
CCCN1CCC[C@@H](c2cccc(C(C)=O)c2)C1 | 196 | 73 | –
CCCCN1CCC[C@@H](c2cccc(O)c2)C1 | – | – | DOPA accumulation [3]: 22; DOPA accumulation [4]: 86
Oc1cccc([C@@H]2CCCN(CCc3ccccc3)C2)c1 | – | – | DOPA accumulation [3]: 22; DOPA accumulation [4]: 37
C=CCN1CCC[C@@H](c2cccc(C#N)c2)C1 | 593 | 85 | –
CCCN1CCC[C@@H](c2cccc(CC#N)c2)C1 | – | 57 | –
CC(C)N1CCC[C@@H](c2cccc(O)c2)C1 | 56 | 18 | DOPA accumulation [5]: 47
CCCN1CCC[C@@H](c2cccc(CO)c2)C1 | 191 | 50 | –
CCCN1CCC[C@@H](c2cccc(SC)c2)C1 | – | – | DOPA accumulation [6]: 92
CCCN1CCC[C@@H](c2cccc(N)c2)C1 | – | 91 | –
CCCN1CCC[C@@H](c2cccc(S(C)(=O)=O)c2)C1 | 293 | 95 | –
CCCN1CCC[C@@H](c2cccc(C#N)c2)C1 | 411 | 105 | –
CCCN1CCC[C@@H](c2ccccc2)C1 | 543 | – | DOPA accumulation [6]: 65; DOPA accumulation [5]: 140
CCCCN1CCC[C@@H](c2cccc(OS(=O)(=O)C(F)(F)F)c2)C1 | – | – | DOPA accumulation [5]: 234
CCCN1CCC[C@@H](c2cccc(C=O)c2)C1 | – | 83 | –
C=CCN1CCC[C@@H](c2ccccc2)C1 | 364 | – | –
CCCN1CCC[C@@H](c2cccc(Br)c2)C1 | 372 | 101 | –
CCCN1CCC[C@@H](c2cccc(O)c2)C1 [PRECLAMOL] | 400 | – | DOPA accumulation [7]: 30
CCCc1cccc([C@@H]2CCCN(CCC)C2)c1 | – | 62 | DOPA accumulation [5]: 190
CCCN1CCC[C@@H](c2cccc(-c3ccsc3)c2)C1 | 106 | – | –
CCCCN1CCC[C@@H](c2cccc(C#N)c2)C1 | – | – | DOPA accumulation [6]: 71
CCCN1CCC[C@@H](c2cccc(OC)c2)C1 | – | 66 | –
C#Cc1cccc([C@@H]2CCCN(CCC)C2)c1 | 270 | – | –
CN1CCC[C@@H](c2cccc(OS(=O)(=O)C(F)(F)F)c2)C1 | – | – | DOPA accumulation [5]: 157
Oc1cccc([C@@H]2CCCNC2)c1 | – | – | DOPA accumulation [8]: 44
CCC(C)N1CCC[C@@H](c2cccc(C#N)c2)C1 (some centres not stated) | 282 | – | –
CCN1CCC[C@@H](c2cccc(OS(=O)(=O)C(F)(F)F)c2)C1 | 143 | – | DOPA accumulation [5]: 286
CN1CCC[C@@H](c2cccc(O)c2)C1 | – | – | DOPA accumulation [3]: 20; DOPA accumulation [8]: 51
CCCN1CCC[C@@H](c2cccc(OS(C)(=O)=O)c2)C1 | 239 | 92 | DOPA accumulation [5]: 249
